Data as given in ChEMBL document CHEMBL1137508, “Pentacyclic triterpenes. Part 5: synthesis and SAR study of corosolic acid derivatives as inhibitors of glycogen phosphorylases” (Bioorg Med Chem Lett, 2007).
The source made the active and inactive calls. No cut-off for these calls is given here.

Species on record: Oryctolagus cuniculus
Assay: (§1) Inhibition of rabbit muscle glycogen phosphorylase a
Procedure, shortened: (§2)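 Rabbit muscle glycogen phosphorylase a activity was measured in the glycogen-synthesis direction by quantifying phosphate released from glucose-1-phosphate. Values are means of three experiments.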

| Activity | SMILES |
| --- | --- |
| inactive | C[C@H]1[C@H](C)CC[C@]2(C(=O)O)CC[C@]3(C)C(=CC[C@@H]4[C@@]5(C)C[C@@H](OC(=O)CCC(=O)O)[C@H](OC(=O)CCC(=O)O)C(C)(C)[C@@H]5CC[C@]43C)[C@H]12 |
| inactive | C[C@H]1[C@H](C)CC[C@]2(C(=O)OCC(=O)O)CC[C@]3(C)C(=CC[C@@H]4[C@@]5(C)C[C@@H](O)[C@H](O)C(C)(C)[C@@H]5CC[C@]43C)[C@H]12 |

Molecular target: not listed separately
Assay: as §1
Parameters: species or system Oryctolagus cuniculus
Procedure, shortened: as §2

| SMILES | IC50 |
| --- | --- |
| CC(=O)OC[C@H]1O[C@@H](OC(=O)[C@]23CC[C@@H](C)[C@H](C)[C@H]2C2=CC[C@@H]4[C@@]5(C)C[C@@H](O)[C@H](O)C(C)(C)[C@@H]5CC[C@@]4(C)[C@]2(C)CC3)[C@H](OC(C)=O)[C@@H](OC(C)=O)[C@@H]1OC(C)=O | 373 µM |
| C[C@H]1[C@H](C)CC[C@]2(C(=O)O)CC[C@]3(C)C(=CC[C@@H]4[C@@]5(C)C[C@@H](O)[C@@H](O)C(C)(C)[C@@H]5CC[C@]43C)[C@H]12 [PYGENIC ACID A] | 212 µM |
| C[C@H]1[C@H](C)CC[C@]2(C(=O)OCc3ccccc3)CC[C@]3(C)C(=CC[C@@H]4[C@@]5(C)C[C@@H](OC(=O)CCC(=O)O)[C@H](OC(=O)CCC(=O)O)C(C)(C)[C@@H]5CC[C@]43C)[C@H]12 | 722 µM |
| C[C@H]1[C@H](C)CC[C@]2(C(=O)O)CC[C@]3(C)C(=CC[C@@H]4[C@@]5(C)C[C@@H](OC(=O)c6ccccc6)[C@H](O)C(C)(C)[C@@H]5CC[C@]43C)[C@H]12 | 5.1 µM |
| Cc1ccc(S(=O)(=O)O[C@@H]2C[C@]3(C)[C@H]4CC=C5[C@@H]6[C@@H](C)[C@H](C)CC[C@]6(C(=O)OCc6ccccc6)CC[C@@]5(C)[C@]4(C)CC[C@H]3C(C)(C)[C@H]2O)cc1 | 444 µM |
| C[C@H]1[C@H](C)CC[C@]2(C(=O)O)CC[C@]3(C)C(=CC[C@@H]4[C@@]5(C)C[C@@H](O)[C@H](O)C(C)(C)[C@@H]5CC[C@]43C)[C@H]12 [COROSOLIC ACID] | 20 µM |
| CCCCOC(=O)[C@]12CC[C@@H](C)[C@H](C)[C@H]1C1=CC[C@@H]3[C@@]4(C)C[C@@H](O)[C@H](O)C(C)(C)[C@@H]4CC[C@@]3(C)[C@]1(C)CC2 | 92.1 µM |
| CCCCCC(=O)O[C@@H]1C[C@]2(C)[C@H]3CC=C4[C@@H]5[C@@H](C)[C@H](C)CC[C@]5(C(=O)O)CC[C@@]4(C)[C@]3(C)CC[C@H]2C(C)(C)[C@H]1O | 3.26 µM |
| CCC(=O)O[C@@H]1C[C@]2(C)[C@H]3CC=C4[C@@H]5[C@@H](C)[C@H](C)CC[C@]5(C(=O)O)CC[C@@]4(C)[C@]3(C)CC[C@H]2C(C)(C)[C@H]1O | 96.7 µM |
| CCCC(=O)O[C@@H]1C[C@]2(C)[C@H]3CC=C4[C@@H]5[C@@H](C)[C@H](C)CC[C@]5(C(=O)O)CC[C@@]4(C)[C@]3(C)CC[C@H]2C(C)(C)[C@H]1OC(=O)CCC | 78.7 µM |
| C[C@H]1[C@H](C)CC[C@]2(C(=O)O[C@@H]3O[C@H](CO)[C@@H](O)[C@H](O)[C@H]3O)CC[C@]3(C)C(=CC[C@@H]4[C@@]5(C)C[C@@H](O)[C@H](O)C(C)(C)[C@@H]5CC[C@]43C)[C@H]12 | 106 µM |
| CC(=O)O[C@@H]1C[C@]2(C)[C@H]3CC=C4[C@@H]5[C@@H](C)[C@H](C)CC[C@]5(C(=O)O)CC[C@@]4(C)[C@]3(C)CC[C@H]2C(C)(C)[C@H]1OC(C)=O | 35 µM |
| CCCC(=O)O[C@@H]1C[C@]2(C)[C@H]3CC=C4[C@@H]5[C@@H](C)[C@H](C)CC[C@]5(C(=O)O)CC[C@@]4(C)[C@]3(C)CC[C@H]2C(C)(C)[C@H]1O | 77.9 µM |
| CC(=O)O[C@@H]1C[C@]2(C)[C@H]3CC=C4[C@@H]5[C@@H](C)[C@H](C)CC[C@]5(C(=O)O)CC[C@@]4(C)[C@]3(C)CC[C@H]2C(C)(C)[C@H]1O | 37.7 µM |
| CCC(=O)O[C@@H]1C[C@]2(C)[C@H]3CC=C4[C@@H]5[C@@H](C)[C@H](C)CC[C@]5(C(=O)O)CC[C@@]4(C)[C@]3(C)CC[C@H]2C(C)(C)[C@H]1OC(=O)CC | 73.7 µM |
| CCOC(=O)COC(=O)[C@]12CC[C@@H](C)[C@H](C)[C@H]1C1=CC[C@@H]3[C@@]4(C)C[C@@H](O)[C@H](O)C(C)(C)[C@@H]4CC[C@@]3(C)[C@]1(C)CC2 | 102 µM |
| C[C@H]1[C@H](C)CC[C@]2(C(=O)O)CC[C@]3(C)C(=CC[C@@H]4[C@@]5(C)C[C@H](O)[C@H](O)C(C)(C)[C@@H]5CC[C@]43C)[C@H]12 | 116 µM |

Now from value to molecule:

| IC50 | SMILES |
| --- | --- |
| 41.2 µM | C[C@H]1[C@H](C)CC[C@]2(C(=O)OCc3ccccc3)CC[C@]3(C)C(=CC[C@@H]4[C@@]5(C)C[C@@H](O)[C@H](O)C(C)(C)[C@@H]5CC[C@]43C)[C@H]12 |
| 82.5 µM | CCCOC(=O)[C@]12CC[C@@H](C)[C@H](C)[C@H]1C1=CC[C@@H]3[C@@]4(C)C[C@@H](O)[C@H](O)C(C)(C)[C@@H]4CC[C@@]3(C)[C@]1(C)CC2 |
| 62.1 µM | C[C@H]1[C@H](C)CC[C@]2(C(=O)OCn3cccn3)CC[C@]3(C)C(=CC[C@@H]4[C@@]5(C)C[C@@H](O)[C@H](O)C(C)(C)[C@@H]5CC[C@]43C)[C@H]12 |
| 69.5 µM | C[C@H]1[C@H](C)CC[C@]2(C(=O)OCc3ccccc3)CC[C@]3(C)C(=CC[C@@H]4[C@@]5(C)C[C@@H]6OC6C(C)(C)[C@@H]5CC[C@]43C)[C@H]12 (single isomer, unassigned) |
| 33.7 µM | COC(=O)[C@]12CC[C@@H](C)[C@H](C)[C@H]1C1=CC[C@@H]3[C@@]4(C)C[C@@H](O)[C@H](O)C(C)(C)[C@@H]4CC[C@@]3(C)[C@]1(C)CC2 [COROSOLIC ACID METHYL ESTER] |
| 108 µM | C[C@H]1[C@H](C)CC[C@]2(C(=O)OCc3ccccc3)CC[C@]3(C)C(=CC[C@@H]4[C@@]5(C)C[C@H](O)[C@H](O)C(C)(C)[C@@H]5CC[C@]43C)[C@H]12 |
| 324 µM | C[C@H]1[C@H](C)CC[C@]2(C(=O)OCc3ccccc3)CC[C@]3(C)C(=CC[C@@H]4[C@@]5(C)C[C@@H](O)[C@@H](O)C(C)(C)[C@@H]5CC[C@]43C)[C@H]12 |
| 7.31 µM | C[C@H]1[C@H](C)CC[C@]2(C(=O)OCc3ccccc3)CC[C@]3(C)C(=CC[C@@H]4[C@@]5(C)C=C(O)C(=O)C(C)(C)[C@@H]5CC[C@]43C)[C@H]12 |
| 46.7 µM | CCOC(=O)[C@]12CC[C@@H](C)[C@H](C)[C@H]1C1=CC[C@@H]3[C@@]4(C)C[C@@H](O)[C@H](O)C(C)(C)[C@@H]4CC[C@@]3(C)[C@]1(C)CC2 |
| 43.4 µM | C[C@H]1[C@H](C)CC[C@]2(C(=O)OCc3ccccc3)CC[C@]3(C)C(=CC[C@@H]4[C@@]5(C)C[C@@H](OS(C)(=O)=O)[C@H](O)C(C)(C)[C@@H]5CC[C@]43C)[C@H]12 |
| 91.2 µM | C=CCOC(=O)[C@]12CC[C@@H](C)[C@H](C)[C@H]1C1=CC[C@@H]3[C@@]4(C)C[C@@H](O)[C@H](O)C(C)(C)[C@@H]4CC[C@@]3(C)[C@]1(C)CC2 |
| 31.8 µM | C[C@H]1[C@H](C)CC[C@]2(C(=O)OCc3ccccc3)CC[C@]3(C)C(=CC[C@@H]4[C@@]5(C)C[C@@H](O)C(=O)C(C)(C)[C@@H]5CC[C@]43C)[C@H]12 |
